Experimental data taken from ChEMBL document CHEMBL3120083, “Discovery of N-[4-[6-tert-butyl-5-methoxy-8-(6-methoxy-2-oxo-1H-pyridin-3-yl)-3-quinolyl]phenyl]methanesulfonamide (RG7109), a potent inhibitor of the hepatitis C virus NS5B polymerase” (J Med Chem, 2014).

Assays:
Hepatitis C virus [1] = assay: Antiviral activity against Hepatitis C virus genotype 1a clinical isolate RO-34 expressing NS5B assessed as inhibition of viral replication after 4 days by luciferase reporter gene assay; type: functional, organism-based, Hepacivirus hominis; conditions: genotype 1a clinical isolate RO-34, 96 h
Hepatitis C virus [2] = assay: Antiviral activity against Hepatitis C virus genotype 1b Con1 infected in human 2209-23 cells after 72 hrs by luciferase reporter gene assay in presence of 40% human serum; type: functional, organism-based, Hepacivirus hominis; conditions: isolate Con1, 2209-23, 72 h
Hepatitis C virus [3] = assay: Antiviral activity against Hepatitis C virus genotype 1b clinical isolate RO-4 expressing NS5B assessed as inhibition of viral replication after 4 days by luciferase reporter gene assay; type: functional, organism-based, Hepacivirus hominis; conditions: genotype 1b clinical isolate RO-4, 96 h
[4] = Drug uptake in Beagle dog at 30 mg/kg, po of amorphus MBP compound measured at 8 hrs; type: ADME, organism-based, Canis lupus familiaris; set-up: dose 30 mg/kg, route oral; conditions: in vivo, read-out: Drug uptake
Procedure, shortened: (§1)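 Single oral dose by gavage in 2% Klucel LF in water (the amorphous MBP was made by solvent-controlled co-precipitation with Eudragit L100-55 from DMA into chilled pH 3.0 dilute HCl), n = 3. EDTA blood typically sampled at 0.25, 0.5, 1, 2, 4, 6, 8 and 24 h. Plasma levels by LC/MS/MS after acetonitrile protein precipitation.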

Hepatitis C virus [5] = assay: Antiviral activity against Hepatitis C virus genotype 1b clinical isolate RO-9 expressing NS5B assessed as inhibition of viral replication after 4 days by luciferase reporter gene assay; type: functional, organism-based, Hepacivirus hominis; conditions: genotype 1b clinical isolate RO-9, 96 h
[6] = Oral bioavailability in Beagle dog at 30 mg/kg of amorphus MBP compound; type: ADME, organism-based, Canis lupus familiaris; conditions: in vivo; procedure, shortened: as §1
Hepatitis C virus [7] = assay: Antiviral activity against Hepatitis C virus genotype 1b Con1 infected in human 2209-23 cells after 72 hrs by luciferase reporter gene assay; type: functional, organism-based, Hepacivirus hominis; conditions: isolate Con1, 2209-23, 72 h
Procedure, shortened: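 Stable GT-1b Con1 subgenomic replicon cell line expressing a renilla luciferase reporter, used as the readout of inhibition. EC50 from luciferase signal, n 2.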

Hepatitis C virus [8] = assay: Antiviral activity against Hepatitis C virus genotype 1a H77 infected in human 2209-23 cells after 72 hrs by luciferase reporter gene assay in presence of 40% human serum; type: functional, organism-based, Hepacivirus hominis; conditions: genotype 1a H77, 2209-23, 72 h
[9] = Clearance in Beagle dog at 0.86 mg/kg, iv; type: ADME, organism-based, Canis lupus familiaris; set-up: dose 0.86 mg/kg, route intravenous; conditions: in vivo
Procedure, shortened: (§2)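 Single IV bolus by tail vein or jugular cannula in 2% dimethyl acetamide/20% PEG400/23.4% HPBCD, n = 3. EDTA blood taken at typically 0.08, 0.25, 0.5, 1, 2, 4, 6, 8 and 24 h. Plasma assayed by LC/MS/MS after acetonitrile protein precipitation; clearance, Vdss and t1/2 derived from the plasma data.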

[10] = AUC (0 to infinity) in Beagle dog at 30 mg/kg, po of amorphus MBP compound; type: ADME, organism-based, Canis lupus familiaris; set-up: time infinity, dose 30 mg/kg, route oral; conditions: plasma; procedure, shortened: as §1
Hepatitis C virus [11] = assay: Antiviral activity against Hepatitis C virus genotype 1a clinical isolate RO-18 expressing NS5B assessed as inhibition of viral replication after 4 days by luciferase reporter gene assay; type: functional, organism-based, Hepacivirus hominis; conditions: genotype 1a clinical isolate RO-18, 96 h
Hepatitis C virus [12] = assay: Antiviral activity against Hepatitis C virus genotype 1a clinical isolate RO-28 expressing NS5B assessed as inhibition of viral replication after 4 days by luciferase reporter gene assay; type: functional, organism-based, Hepacivirus hominis; conditions: genotype 1a clinical isolate RO-28, 96 h
Hepatitis C virus [13] = assay: Antiviral activity against Hepatitis C virus genotype 1a H77 expressing NS5B assessed as inhibition of viral replication after 4 days by luciferase reporter gene assay; type: functional, organism-based, Hepacivirus hominis; conditions: genotype 1a H77, 96 h
Hepatitis C virus [14] = assay: Antiviral activity against Hepatitis C virus genotype 1b clinical isolate RO-2 expressing NS5B assessed as inhibition of viral replication after 4 days by luciferase reporter gene assay; type: functional, organism-based, Hepacivirus hominis; conditions: genotype 1b clinical isolate RO-2, 96 h
[15] = Cmax in Wistar/Han rat at 30 mg/kg, po of amorphus MBP compound; type: ADME, organism-based; set-up: dose 30 mg/kg, route oral; conditions: in vivo; procedure, shortened: as §1
Hepatitis C virus [16] = assay: Antiviral activity against Hepatitis C virus genotype 1b clinical isolate RO-1 expressing NS5B assessed as inhibition of viral replication after 4 days by luciferase reporter gene assay; type: functional, organism-based, Hepacivirus hominis; conditions: genotype 1b clinical isolate RO-1, 96 h
[17] = Volume of distribution at steady state in Beagle dog at 0.86 mg/kg, iv; type: ADME, organism-based, Canis lupus familiaris; set-up: dose 0.86 mg/kg, route intravenous; conditions: in vivo, read-out: Vdss; procedure, shortened: as §2
Hepatitis C virus [18] = assay: Antiviral activity against Hepatitis C virus genotype 1b clinical isolate RO-7 expressing NS5B assessed as inhibition of viral replication after 4 days by luciferase reporter gene assay; type: functional, organism-based, Hepacivirus hominis; conditions: genotype 1b clinical isolate RO-7, 96 h
Hepatitis C virus [19] = assay: Antiviral activity against Hepatitis C virus genotype 1a clinical isolate RO-33 expressing NS5B assessed as inhibition of viral replication after 4 days by luciferase reporter gene assay; type: functional, organism-based, Hepacivirus hominis; conditions: genotype 1a clinical isolate RO-33, 96 h
Hepatitis C virus [20] = assay: Antiviral activity against Hepatitis C virus genotype 1b clinical isolate RO-3 expressing NS5B assessed as inhibition of viral replication after 4 days by luciferase reporter gene assay; type: functional, organism-based, Hepacivirus hominis; conditions: genotype 1b clinical isolate RO-3, 96 h
[21] = Half life in Beagle dog at 0.86 mg/kg, iv; type: ADME, organism-based, Canis lupus familiaris; set-up: dose 0.86 mg/kg, route intravenous; conditions: in vivo; procedure, shortened: as §2
Hepatitis C virus [22] = assay: Antiviral activity against Hepatitis C virus genotype 1a clinical isolate RO-35 expressing NS5B assessed as inhibition of viral replication after 4 days by luciferase reporter gene assay; type: functional, organism-based, Hepacivirus hominis; conditions: genotype 1a clinical isolate RO-35, 96 h
[23] = Thermodynamic solubility of the compound; type: physicochemical; conditions: read-out: Therm_solubility
[24] = Clearance in Wistar/Han rat at 2.6 mg/kg, iv; type: ADME, organism-based; set-up: dose 2.6 mg/kg, route intravenous; conditions: in vivo; procedure, shortened: as §2
Hepatitis C virus [25] = assay: Antiviral activity against Hepatitis C virus genotype 1b Con1 expressing NS5B assessed as inhibition of viral replication after 4 days by luciferase reporter gene assay; type: functional, organism-based, Hepacivirus hominis; conditions: isolate Con1, 96 h
[26] = AUC (0 to infinity) in Wistar/Han rat at 30 mg/kg, po of amorphus MBP compound; type: ADME, organism-based; set-up: time infinity, dose 30 mg/kg, route oral; conditions: plasma; procedure, shortened: as §1
[27] = Drug uptake in Wistar/Han rat at 30 mg/kg, po of amorphus MBP compound measured at 8 hrs; type: ADME, organism-based; set-up: dose 30 mg/kg, route oral; conditions: in vivo, read-out: Drug uptake; procedure, shortened: as §1
Hepatitis C virus [28] = assay: Antiviral activity against Hepatitis C virus genotype 1b clinical isolate RO-8 expressing NS5B assessed as inhibition of viral replication after 4 days by luciferase reporter gene assay; type: functional, organism-based, Hepacivirus hominis; conditions: genotype 1b clinical isolate RO-8, 96 h
[29] = Cmax in Beagle dog at 30 mg/kg, po of amorphus MBP compound; type: ADME, organism-based, Canis lupus familiaris; set-up: dose 30 mg/kg, route oral; conditions: in vivo; procedure, shortened: as §1
[30] = Volume of distribution at steady state in Wistar/Han rat at 2.6 mg/kg, iv; type: ADME, organism-based; set-up: dose 2.6 mg/kg, route intravenous; conditions: in vivo, read-out: Vdss; procedure, shortened: as §2
Hepatitis C virus [31] = assay: Antiviral activity against Hepatitis C virus genotype 1a clinical isolate RO-38 expressing NS5B assessed as inhibition of viral replication after 4 days by luciferase reporter gene assay; type: functional, organism-based, Hepacivirus hominis; conditions: genotype 1a clinical isolate RO-38, 96 h
Hepatitis C virus [32] = assay: Antiviral activity against Hepatitis C virus genotype 1b clinical isolate RO-10 expressing NS5B assessed as inhibition of viral replication after 4 days by luciferase reporter gene assay; type: functional, organism-based, Hepacivirus hominis; conditions: genotype 1b clinical isolate RO-10, 96 h
[33] = Oral bioavailability in Wistar/Han rat at 30 mg/kg of amorphus MBP compound; type: ADME, organism-based; conditions: in vivo; procedure, shortened: as §1
Hepatitis C virus [34] = assay: Antiviral activity against Hepatitis C virus genotype 1a clinical isolate RO-41 expressing NS5B assessed as inhibition of viral replication after 4 days by luciferase reporter gene assay; type: functional, organism-based, Hepacivirus hominis; conditions: genotype 1a clinical isolate RO-41, 96 h
[35] = Half life in Wistar/Han rat at 2.6 mg/kg, iv; type: ADME, organism-based; set-up: dose 2.6 mg/kg, route intravenous; conditions: in vivo; procedure, shortened: as §2

Structure (SMILES): COc1ccc(-c2cc(C(C)(C)C)c(OC)c3cc(-c4ccc(NS(C)(=O)=O)cc4)cnc23)c(=O)[nH]1
- EC50 (Hepatitis C virus [1]): 0.5 nM
- EC50 (Hepatitis C virus [2]): 3.8 nM
- EC90 (Hepatitis C virus [2]): 19 nM
- EC50 (Hepatitis C virus [3]): 0.11 nM
- concentration at 8 h [4]: 990 ng/mL
- EC50 (Hepatitis C virus [5]): 0.34 nM
- bioavailability [6]: 31%
- EC50 (Hepatitis C virus [7]): 1 nM
- EC50 (Hepatitis C virus [8]): 10 nM
- EC90 (Hepatitis C virus [8]): 63 nM
- clearance [9]: 7.5 mL/min/kg
- AUC(0-inf) [10]: 23700 ng·h/mL
- EC50 (Hepatitis C virus [11]): 0.4 nM
- EC50 (Hepatitis C virus [12]): 0.9 nM
- EC50 (Hepatitis C virus [13]): 0.3 nM
- EC50 (Hepatitis C virus [14]): 0.19 nM
- Cmax [15]: 2100 ng/mL
- EC50 (Hepatitis C virus [16]): 0.11 nM
- Vd [17]: 2.8 L/kg
- EC50 (Hepatitis C virus [18]): 0.22 nM
- EC50 (Hepatitis C virus [19]): 0.6 nM
- EC50 (Hepatitis C virus [20]): 0.43 nM
- half-life [21]: 4.3 h
- EC50 (Hepatitis C virus [22]): 0.3 nM
- solubility thermodynamic [23]: < 1 µg/mL
- clearance [24]: 11.4 mL/min/kg
- EC50 (Hepatitis C virus [25]): 0.32 nM
- AUC(0-inf) [26]: 13800 ng·h/mL
- concentration at 8 h [27]: 620 ng/mL
- EC50 (Hepatitis C virus [28]): 0.33 nM
- Cmax [29]: 1500 ng/mL
- Vd [30]: 2.2 L/kg
- EC50 (Hepatitis C virus [31]): 4.3 nM
- EC50 (Hepatitis C virus [32]): 0.34 nM
- bioavailability [33]: 26%
- EC50 (Hepatitis C virus [34]): 0.6 nM
- half-life [35]: 4.3 h
